Assay results from ChEMBL document CHEMBL5678815 (Clin Cancer Res, 2017).
Activity calls are given as the source filed them. The calls are words filed in the database; no cut-off is given here.

Tests used:
[1] = target: Cyclin-dependent kinase 15 (Homo sapiens) (UniProt Q96Q40); experiment: Inhibition of human PFTAIRE2 assessed as remaining activity at 1 uM by ATP-competition binding assay relative to control
How it was run: (§1)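 Single-point profiling at 1μM in an ATP-site-dependent competition binding assay across a panel of 395 human kinases, including mutant forms. The read-out is kinase binding signal in the presence of test agent, expressed as inhibition relative to the control signal. This screen assessed noncovalent binding interactions.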

[2] = test system: Proto-oncogene tyrosine-protein kinase receptor Ret (Homo sapiens), P07949 [V804L]; experiment: Inhibition of human RET V804L assessed as remaining activity at 1 uM by ATP-competition binding assay relative to control
How it was run: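 KINOMEscan ATP-site-dependent competition binding assay across a 395-kinase human panel including mutants; compound tested at 1μM; binding expressed relative to control signal.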

[3] = target: Ribosomal protein S6 kinase alpha-5 (Homo sapiens) (UniProt O75582); experiment: Inhibition of human RPS6KA5 assessed as remaining activity at 1 uM by ATP-competition binding assay relative to control
How it was run: (§2)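 Single-concentration (1 μM) screen in an ATP-site-dependent competition binding assay (KINOMEscan, outsourced) covering 395 human kinases, mutants included. Non-covalent binding was read as the remaining signal relative to the control signal.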

[4] = target: Serine/threonine-protein kinase 4 (Homo sapiens) (UniProt Q13043); experiment: Inhibition of human MST1 assessed as remaining activity at 1 uM by ATP-competition binding assay relative to control; how it was run: as §1
[5] = target: Activated CDC42 kinase 1 (Homo sapiens) (UniProt Q07912); experiment: Inhibition of human TNK2 assessed as remaining activity at 1 uM by ATP-competition binding assay relative to control; how it was run: as §2
[6] = target: Tyrosine-protein kinase Lck (Homo sapiens) (UniProt P06239); experiment: Inhibition of human LCK assessed as remaining activity at 1 uM by ATP-competition binding assay relative to control; how it was run: as §1
[7] = target: Activin receptor type-1-like (Homo sapiens) (UniProt P37023); experiment: Inhibition of human ACVRL1 assessed as remaining activity at 1 uM by ATP-competition binding assay relative to control
How it was run: (§3)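 KINOMEscan ATP-site-dependent competition binding panel of 395 human kinases, with compound tested at 1 μM. Binding is reported as remaining signal relative to control.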

[8] = target: Maternal embryonic leucine zipper kinase (Homo sapiens) (UniProt Q14680); experiment: Inhibition of human MELK assessed as remaining activity at 1 uM by ATP-competition binding assay relative to control; how it was run: as §1
[9] = target: Casein kinase I isoform alpha-like (Homo sapiens) (UniProt Q8N752); experiment: Inhibition of human CSNK1A1L assessed as remaining activity at 1 uM by ATP-competition binding assay relative to control; how it was run: as §3
[10] = target: Tyrosine-protein kinase Srms (Homo sapiens) (UniProt Q9H3Y6); experiment: Inhibition of human SRMS assessed as remaining activity at 1 uM by ATP-competition binding assay relative to control; how it was run: as §2
Splenocyte = experiment: In vivo inhibition of BCR signaling in female […] mouse assessed as change in phospho-S6 expression at 25 mg/kg, po administered and measured after stimulation with anti-IgM for 18 h by flow cytometry analysis; assay type: functional, organism-based
How it was run: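 Female C57BL/6 mice (5/group) received vehicle or 25 mg/kg drug by oral gavage at time zero, with spleens taken at time points from 3 to 24 h. Splenocytes were stimulated ex vivo with goat anti-mouse IgM at 10μg/mL for 18 h at 37°C in 5% CO2, then Fc-blocked and stained for CD19 plus CD69, CD86 or phospho-S6(S235/236), with 7-AAD to exclude dead cells. Read-out was flow cytometry on >5,000 gated CD19+ cells, compared with vehicle.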

[11] = target: Ephrin type-A receptor 2 (Homo sapiens) (UniProt P29317); experiment: Inhibition of human EPHA2 assessed as remaining activity at 1 uM by ATP-competition binding assay relative to control; how it was run: as §3
[12] = Antileukemic activity against human CLL mononuclear cells xenografted NSG mouse assessed as change in blood cells at 0.16 mg/ml preadministered with compound via drinking water and measured after 3 weeks by flow cytometry analysis relative to control; assay type: functional, CLL mononuclear cell
How it was run: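 Primary CLL patient mononuclear cells (1 × 10^8 per mouse) engrafted into NSG mice on day 0 after busulfan priming on day −1. Vehicle or drug was given in drinking water from day −1. Mice were killed 3 weeks after engraftment; spleens homogenized, filtered and RBC-lysed; whole blood collected. Six patients, 2–5 mice per patient; paired t-test per patient.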

[13] = target: Homeodomain-interacting protein kinase 1 (Homo sapiens) (UniProt Q86Z02); experiment: Inhibition of human HIPK1 assessed as remaining activity at 1 uM by ATP-competition binding assay relative to control; how it was run: as §1
[14] = target: Casein kinase I isoform epsilon (Homo sapiens) (UniProt P49674); experiment: Inhibition of human CSNK1E assessed as remaining activity at 1 uM by ATP-competition binding assay relative to control; how it was run: as §3
[15] = target: Serine/threonine-protein kinase LATS1 (Homo sapiens) (UniProt O95835); experiment: Inhibition of human LATS1 assessed as remaining activity at 1 uM by ATP-competition binding assay relative to control; how it was run: as §1
[16] = target: Serine/threonine-protein kinase pim-3 (Homo sapiens) (UniProt Q86V86); experiment: Inhibition of human PIM3 assessed as remaining activity at 1 uM by ATP-competition binding assay relative to control; how it was run: as §2
[17] = target: Serine/threonine-protein kinase pim-2 (Homo sapiens) (UniProt Q9P1W9); experiment: Inhibition of human PIM2 assessed as remaining activity at 1 uM by ATP-competition binding assay relative to control; how it was run: as §2
[18] = target: NT-3 growth factor receptor (Homo sapiens) (UniProt Q16288); experiment: Inhibition of human TRKC assessed as remaining activity at 1 uM by ATP-competition binding assay relative to control; how it was run: as §2
[19] = target: Serine/threonine-protein kinase 26 (Homo sapiens) (UniProt Q9P289); experiment: Inhibition of human MST4 assessed as remaining activity at 1 uM by ATP-competition binding assay relative to control; how it was run: as §1
[20] = test system: eIF-2-alpha kinase GCN2 (Homo sapiens), Q9P2K8 [S808G]; experiment: Inhibition of human GCN2 S808G mutant kinase domain 2 assessed as remaining activity at 1 uM by ATP-competition binding assay relative to control; how it was run: as §1
[21] = target: Proto-oncogene tyrosine-protein kinase Src (Homo sapiens) (UniProt P12931); experiment: Inhibition of human SRC assessed as remaining activity at 1 uM by ATP-competition binding assay relative to control; how it was run: as §2
[22] = target: Protein-tyrosine kinase 6 (Homo sapiens) (UniProt Q13882); experiment: Inhibition of human BRK assessed as remaining activity at 1 uM by ATP-competition binding assay relative to control; how it was run: as §3
[23] = target: Dual specificity protein kinase CLK1 (Homo sapiens) (UniProt P49759); experiment: Inhibition of human CLK1 assessed as remaining activity at 1 uM by ATP-competition binding assay relative to control; how it was run: as §3
[24] = target: 5'-AMP-activated protein kinase catalytic subunit alpha-1 (Homo sapiens) (UniProt Q13131); experiment: Inhibition of human AMPK-alpha1 assessed as remaining activity at 1 uM by ATP-competition binding assay relative to control; how it was run: as §3
Sequence of 5'-AMP-activated protein kinase catalytic subunit alpha-1 (Homo sapiens) (Q13131 whole entry, looked up): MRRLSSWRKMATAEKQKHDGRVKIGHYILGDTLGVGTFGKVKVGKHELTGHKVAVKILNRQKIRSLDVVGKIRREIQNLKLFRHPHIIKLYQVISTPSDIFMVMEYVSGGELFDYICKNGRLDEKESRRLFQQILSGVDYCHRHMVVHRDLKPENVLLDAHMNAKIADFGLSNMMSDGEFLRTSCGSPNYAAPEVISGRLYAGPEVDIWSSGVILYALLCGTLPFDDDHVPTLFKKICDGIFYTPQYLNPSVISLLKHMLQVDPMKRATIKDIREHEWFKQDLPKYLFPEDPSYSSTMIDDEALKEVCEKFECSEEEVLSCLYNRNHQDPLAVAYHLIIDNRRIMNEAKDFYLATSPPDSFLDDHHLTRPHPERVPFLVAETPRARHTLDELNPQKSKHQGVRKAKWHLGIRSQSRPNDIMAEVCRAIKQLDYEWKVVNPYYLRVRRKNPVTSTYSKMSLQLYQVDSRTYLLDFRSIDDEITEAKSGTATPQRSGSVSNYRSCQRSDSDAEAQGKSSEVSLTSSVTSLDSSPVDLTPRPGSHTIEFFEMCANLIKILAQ

Sequence of Serine/threonine-protein kinase 4 (Homo sapiens) (Q13043 whole entry): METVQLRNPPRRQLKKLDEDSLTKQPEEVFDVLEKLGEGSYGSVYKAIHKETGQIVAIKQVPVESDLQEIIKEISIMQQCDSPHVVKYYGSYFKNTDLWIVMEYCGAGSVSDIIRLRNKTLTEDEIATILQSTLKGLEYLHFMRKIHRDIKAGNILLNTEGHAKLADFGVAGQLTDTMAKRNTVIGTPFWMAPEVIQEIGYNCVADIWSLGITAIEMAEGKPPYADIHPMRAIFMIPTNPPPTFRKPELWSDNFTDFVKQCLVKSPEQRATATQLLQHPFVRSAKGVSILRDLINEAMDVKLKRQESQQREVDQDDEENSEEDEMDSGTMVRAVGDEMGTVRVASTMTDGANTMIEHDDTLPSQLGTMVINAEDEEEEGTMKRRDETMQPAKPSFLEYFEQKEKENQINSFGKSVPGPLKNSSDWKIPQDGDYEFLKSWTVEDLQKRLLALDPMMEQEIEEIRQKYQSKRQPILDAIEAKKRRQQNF
Sequence of Serine/threonine-protein kinase pim-2 (Homo sapiens) (Q9P1W9 whole entry, looked up): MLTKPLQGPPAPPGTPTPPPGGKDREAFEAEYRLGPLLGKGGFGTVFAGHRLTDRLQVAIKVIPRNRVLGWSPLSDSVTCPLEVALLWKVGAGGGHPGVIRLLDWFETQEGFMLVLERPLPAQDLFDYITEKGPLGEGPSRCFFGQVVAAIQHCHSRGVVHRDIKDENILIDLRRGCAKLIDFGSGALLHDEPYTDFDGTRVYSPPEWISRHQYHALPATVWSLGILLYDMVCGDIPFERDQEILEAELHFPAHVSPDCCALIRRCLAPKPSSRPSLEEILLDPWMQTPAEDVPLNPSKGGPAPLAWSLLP
Sequence of eIF-2-alpha kinase GCN2 (Homo sapiens), Q9P2K8 [S808G] (Q9P2K8 whole entry S808G, the tested form may be a part): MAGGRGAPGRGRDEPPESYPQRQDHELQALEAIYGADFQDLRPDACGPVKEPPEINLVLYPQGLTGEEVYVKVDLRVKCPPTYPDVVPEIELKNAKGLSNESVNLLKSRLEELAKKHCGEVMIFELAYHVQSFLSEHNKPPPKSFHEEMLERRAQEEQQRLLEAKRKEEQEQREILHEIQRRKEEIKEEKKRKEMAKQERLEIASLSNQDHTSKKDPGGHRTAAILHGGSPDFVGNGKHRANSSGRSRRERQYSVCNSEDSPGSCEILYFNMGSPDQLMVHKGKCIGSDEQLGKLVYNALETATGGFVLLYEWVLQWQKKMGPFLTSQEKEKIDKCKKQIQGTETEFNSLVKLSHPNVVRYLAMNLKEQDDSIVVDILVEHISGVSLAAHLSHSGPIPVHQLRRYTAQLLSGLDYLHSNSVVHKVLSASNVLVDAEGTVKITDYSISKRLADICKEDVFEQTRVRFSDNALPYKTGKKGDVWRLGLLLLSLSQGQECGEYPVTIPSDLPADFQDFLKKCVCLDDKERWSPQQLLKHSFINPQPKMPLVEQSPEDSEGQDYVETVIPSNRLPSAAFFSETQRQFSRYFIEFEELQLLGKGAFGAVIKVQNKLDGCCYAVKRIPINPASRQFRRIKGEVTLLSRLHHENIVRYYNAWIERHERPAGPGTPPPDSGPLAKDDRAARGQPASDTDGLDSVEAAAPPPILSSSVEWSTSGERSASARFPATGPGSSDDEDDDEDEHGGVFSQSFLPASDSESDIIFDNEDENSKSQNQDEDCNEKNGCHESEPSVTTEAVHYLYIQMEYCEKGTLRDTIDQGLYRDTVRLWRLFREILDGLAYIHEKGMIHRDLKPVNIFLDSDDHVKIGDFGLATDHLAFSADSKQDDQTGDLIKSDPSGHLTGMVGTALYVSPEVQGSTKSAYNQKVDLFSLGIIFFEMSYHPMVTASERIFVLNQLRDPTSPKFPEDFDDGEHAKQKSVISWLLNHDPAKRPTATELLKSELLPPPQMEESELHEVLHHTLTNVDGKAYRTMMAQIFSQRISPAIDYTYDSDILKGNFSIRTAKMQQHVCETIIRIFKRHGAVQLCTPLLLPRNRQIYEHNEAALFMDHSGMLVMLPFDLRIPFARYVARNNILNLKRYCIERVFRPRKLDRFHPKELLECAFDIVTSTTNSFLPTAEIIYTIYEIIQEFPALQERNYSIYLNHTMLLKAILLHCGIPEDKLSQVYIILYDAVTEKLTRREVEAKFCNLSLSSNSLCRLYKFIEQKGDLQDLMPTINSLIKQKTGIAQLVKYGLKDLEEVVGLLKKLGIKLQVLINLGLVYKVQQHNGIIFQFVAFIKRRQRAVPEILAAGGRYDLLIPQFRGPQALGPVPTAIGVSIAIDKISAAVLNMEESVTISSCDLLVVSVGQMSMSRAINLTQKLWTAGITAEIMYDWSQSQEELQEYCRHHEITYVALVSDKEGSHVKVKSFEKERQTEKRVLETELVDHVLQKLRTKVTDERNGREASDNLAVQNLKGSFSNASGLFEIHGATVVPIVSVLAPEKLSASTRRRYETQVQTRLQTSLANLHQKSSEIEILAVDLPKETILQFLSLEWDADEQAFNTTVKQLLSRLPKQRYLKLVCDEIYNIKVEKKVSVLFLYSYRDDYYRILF
Sequence of Cyclin-dependent kinase 15 (Homo sapiens) (Q96Q40 whole entry): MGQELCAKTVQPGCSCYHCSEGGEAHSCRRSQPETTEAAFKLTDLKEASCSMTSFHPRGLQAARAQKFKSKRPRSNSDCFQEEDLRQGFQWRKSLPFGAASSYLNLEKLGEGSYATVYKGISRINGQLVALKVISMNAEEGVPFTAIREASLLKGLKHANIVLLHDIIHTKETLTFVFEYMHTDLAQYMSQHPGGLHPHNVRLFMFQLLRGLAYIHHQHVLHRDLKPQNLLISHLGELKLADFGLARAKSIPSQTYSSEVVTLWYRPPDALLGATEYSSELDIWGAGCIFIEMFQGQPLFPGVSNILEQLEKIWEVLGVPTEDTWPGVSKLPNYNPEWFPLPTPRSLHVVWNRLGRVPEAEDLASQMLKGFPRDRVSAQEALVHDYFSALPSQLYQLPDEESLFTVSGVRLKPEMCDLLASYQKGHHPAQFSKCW
Sequence of Maternal embryonic leucine zipper kinase (Homo sapiens) (Q14680 whole entry, looked up, canonical isoform): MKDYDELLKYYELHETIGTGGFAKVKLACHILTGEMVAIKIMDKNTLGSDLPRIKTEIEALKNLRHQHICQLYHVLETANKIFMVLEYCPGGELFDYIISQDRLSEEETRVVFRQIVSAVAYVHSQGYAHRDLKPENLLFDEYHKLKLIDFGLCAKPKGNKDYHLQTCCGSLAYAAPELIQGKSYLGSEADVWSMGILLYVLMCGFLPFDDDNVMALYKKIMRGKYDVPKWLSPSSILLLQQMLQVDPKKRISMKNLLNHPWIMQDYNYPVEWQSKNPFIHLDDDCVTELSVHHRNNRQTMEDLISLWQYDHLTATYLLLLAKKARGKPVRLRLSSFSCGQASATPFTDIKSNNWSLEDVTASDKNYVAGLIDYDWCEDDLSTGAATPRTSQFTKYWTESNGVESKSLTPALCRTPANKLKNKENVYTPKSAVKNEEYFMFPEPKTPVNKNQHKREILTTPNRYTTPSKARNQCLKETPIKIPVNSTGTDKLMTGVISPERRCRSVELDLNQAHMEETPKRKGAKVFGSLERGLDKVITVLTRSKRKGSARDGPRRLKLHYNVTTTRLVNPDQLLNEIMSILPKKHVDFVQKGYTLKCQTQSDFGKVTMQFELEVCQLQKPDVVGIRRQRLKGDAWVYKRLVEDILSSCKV
Sequence of Tyrosine-protein kinase Srms (Homo sapiens) (Q9H3Y6 whole entry): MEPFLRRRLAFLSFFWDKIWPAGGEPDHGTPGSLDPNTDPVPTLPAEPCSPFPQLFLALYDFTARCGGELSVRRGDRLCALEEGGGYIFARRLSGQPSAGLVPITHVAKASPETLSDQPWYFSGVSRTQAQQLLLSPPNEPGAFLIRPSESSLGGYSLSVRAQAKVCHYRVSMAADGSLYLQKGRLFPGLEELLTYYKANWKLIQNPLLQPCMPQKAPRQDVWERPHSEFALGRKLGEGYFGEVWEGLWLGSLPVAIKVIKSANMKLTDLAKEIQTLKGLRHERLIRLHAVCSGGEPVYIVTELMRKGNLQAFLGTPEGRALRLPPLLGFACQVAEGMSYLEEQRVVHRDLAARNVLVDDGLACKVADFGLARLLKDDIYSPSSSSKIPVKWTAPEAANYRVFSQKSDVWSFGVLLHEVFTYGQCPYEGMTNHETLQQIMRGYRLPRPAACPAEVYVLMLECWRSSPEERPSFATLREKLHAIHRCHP
Sequence of Casein kinase I isoform epsilon (Homo sapiens) (P49674 whole entry, looked up, canonical isoform): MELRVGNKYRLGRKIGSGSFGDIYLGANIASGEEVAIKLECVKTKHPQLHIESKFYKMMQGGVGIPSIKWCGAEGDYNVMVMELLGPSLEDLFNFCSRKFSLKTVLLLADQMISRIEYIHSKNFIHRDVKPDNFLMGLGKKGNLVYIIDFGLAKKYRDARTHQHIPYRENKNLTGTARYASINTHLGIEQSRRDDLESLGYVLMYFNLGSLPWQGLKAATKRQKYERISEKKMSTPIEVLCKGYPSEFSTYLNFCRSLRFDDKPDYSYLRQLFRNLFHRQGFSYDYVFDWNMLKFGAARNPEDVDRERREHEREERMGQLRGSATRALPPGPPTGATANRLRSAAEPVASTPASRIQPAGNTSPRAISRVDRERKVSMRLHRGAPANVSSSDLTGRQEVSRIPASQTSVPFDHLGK

In the case of `CC#CC(=O)N1CCC[C@H]1c1nc(-c2ccc(C(=O)Nc3ccccn3)cc2)c2c(N)nccn12` [ACALABRUTINIB], the Activity [1] is reported as 76%, the Activity [2] is reported as 93% and the Activity [3] is reported as 84%. The Activity [4] was 87%, the Activity [5] was 93% and the Activity [6] was 90%. For the same compound, the Activity [7] was 76%, the Activity [8] was 76% and the Activity [9] was 92%. For the same compound, the Activity [10] was 67%, the Activity (Splenocyte) was “Active” and the Activity [11] was 91%. It also gave an Activity [12] of 76%, an Activity [13] of 90% and an Activity [14] of 90%. For the same compound, the Activity [15] was 93%, the Activity [16] was 84% and the Activity [17] was 79%. The Activity [18] was 99%, the Activity [19] was 91% and the Activity [20] was 90%. For the same compound, the Activity [21] was 78%, the Activity [22] was 79% and the Activity [23] was 94%. It also gave an Activity [24] of 86%.
